From ChEMBL document CHEMBL1145477, “Activity of T-1106 in a hamster model of yellow Fever virus infection” (Antimicrob Agents Chemother, 2007)
Activity calls are given as the source filed them. The rule behind the calls is not given here.

Key:
Yellow fever virus [1] = test: Antiviral activity against YFV Jimenez infected in Syrian golden hamster assessed as survival of animal at 32 mg/kg, po for 7 days; type: functional, organism-based; design: dose 32 mg/kg
Yellow fever virus [2] = test: Antiviral activity against YFV Jimenez infected in Syrian golden hamster liver assessed as weight change at 100 mg/kg/day, ip bid for 8 days administered after 3 days post-infection; type: functional; conditions: route intraperitoneal
Yellow fever virus [3] = test: Antiviral activity against YFV Jimenez infected in Syrian golden hamster assessed as survival of animal at 100 mg/kg, po for 7 days; type: functional, organism-based; design: dose 100 mg/kg
Yellow fever virus [4] = test: Antiviral activity against YFV Jimenez infected in Syrian golden hamster liver treated 4 hrs before viral challenge assessed as serum alanine aminotransferase at 100 mg/kg/day, ip bid for 8 days; type: functional; conditions: route intraperitoneal
Method in brief: (§1)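 YFV (Jimenez)-infected female hamsters were treated b.i.d. i.p. or p.o. Serum was drawn by ocular sinus at 6 dpi. ALT was read with a colorimetric kit adapted to microplates: substrate plus serum for 30 min at 37°C, then colour reagent and developer, absorbance at 505 nm. Values are IU/liter against saline controls.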

Yellow fever virus [5] = test: Antiviral activity against YFV Jimenez infected in Syrian golden hamster liver assessed as alanine aminotransferase at 100 mg/kg/day, ip bid for 8 days administered after 4 day post-infection; type: functional; conditions: route intraperitoneal; method in brief: as §1
Yellow fever virus [6] = test: Antiviral activity against YFV Jimenez infected in Syrian golden hamster liver assessed as mean day to death at 100 mg/kg/day, ip bid for 8 days administered after 1 day post-infection; type: functional; conditions: route intraperitoneal
Yellow fever virus [7] = test: Antiviral activity against YFV Jimenez infected in Syrian golden hamster assessed as mean day to death after 21 days post-infection at 32 mg/kg, po bid for 7 days; type: functional
Yellow fever virus [8] = test: Antiviral activity against YFV Jimenez infected in Syrian golden hamster assessed as weight change at 100 mg/kg, ip bid for 7 days; type: functional; conditions: route intraperitoneal
Yellow fever virus [9] = test: Antiviral activity against YFV Jimenez infected in Syrian golden hamster liver assessed as mean day to death at 100 mg/kg/day, ip bid for 8 days administered after 3 days post-infection; type: functional; conditions: route intraperitoneal
Yellow fever virus [10] = test: Antiviral activity against YFV Jimenez infected in Syrian golden hamster liver assessed as weight change at 100 mg/kg/day, ip bid for 8 days administered after 4 day post-infection; type: functional; conditions: route intraperitoneal
Yellow fever virus [11] = test: Antiviral activity against YFV Jimenez infected in Syrian golden hamster liver assessed as survival at 100 mg/kg/day, ip bid for 8 days administered after 1 day post-infection; type: functional, organism-based
Syrian golden hamster [12] = test: Toxicity in YFV infected Syrian golden hamster assessed as survival of animals at 32 mg/kg/day, ip bid for 7 days; type: organism-based, Mesocricetus auratus; design: route intraperitoneal; conditions: in vivo, 168 h
Method in brief: (§2)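 Female Syrian golden hamsters (~100 g), toxicity-control groups of three, sham-infected. Drug suspended in saline or 0.4% carboxymethyl cellulose, given i.p. b.i.d. 12 h apart from −4 h through 7 days. Mortality checked daily; weight taken at 0, 3 and 6 dpi, with change taken as 3-to-6 dpi difference.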

Yellow fever virus [13] = test: Antiviral activity against YFV Jimenez infected in Syrian golden hamster liver assessed as survival at 100 mg/kg/day, ip bid for 8 days administered after 3 days post-infection; type: functional, organism-based
Yellow fever virus [14] = test: Antiviral activity against YFV Jimenez infected in Syrian golden hamster liver assessed as weight change at 100 mg/kg/day, ip bid for 8 days administered after 2 days post-infection; type: functional; conditions: route intraperitoneal
Yellow fever virus [15] = test: Antiviral activity against YFV Jimenez infected in Syrian golden hamster assessed as mean day to death after 21 days post-infection at 100 mg/kg, ip bid for 7 days; type: functional; conditions: route intraperitoneal
Yellow fever virus [16] = test: Antiviral activity against YFV Jimenez infected in Syrian golden hamster liver assessed as weight change at 100 mg/kg/day, ip bid for 8 days administered after 1 day post-infection; type: functional; conditions: route intraperitoneal
Yellow fever virus [17] = test: Antiviral activity against YFV Jimenez infected in Syrian golden hamster liver assessed as mean day to death at 100 mg/kg/day, ip bid for 8 days administered after 4 day post-infection; type: functional; conditions: route intraperitoneal
Yellow fever virus [18] = test: Antiviral activity against YFV Jimenez infected in Syrian golden hamster liver administered 4 hrs before viral challenge twice daily for 4 days post-infection by infectious cell culture assay; type: functional, organism-based
Method in brief: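 Liver was collected at necropsy 4 dpi from 5 hamsters per group, after b.i.d. dosing that began 4 h before i.p. Jimenez YFV challenge. Homogenates were diluted serially from 10−1 to 10−8 onto semiconfluent Vero cells in four replicate columns. CPE was scored microscopically after 6 days, and titer was extrapolated from dilution and tissue weight.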

Yellow fever virus [19] = test: Antiviral activity against YFV Jimenez infected in Syrian golden hamster liver assessed as mean day to death at 100 mg/kg/day, ip bid for 8 days administered after 2 days post-infection; type: functional; conditions: route intraperitoneal
Yellow fever virus [20] = test: Antiviral activity against YFV Jimenez infected in Syrian golden hamster assessed as weight change at 100 mg/kg, po bid for 7 days; type: functional
Yellow fever virus [21] = test: Antiviral activity against YFV Jimenez infected in Syrian golden hamster liver assessed as survival at 100 mg/kg/day, ip bid for 8 days administered after 2 days post-infection; type: functional, organism-based
Yellow fever virus [22] = test: Antiviral activity against YFV Jimenez infected in Syrian golden hamster assessed as serum alanine aminotransferase at 32 mg/kg, ip bid for 7 days; type: functional; conditions: route intraperitoneal; method in brief: as §1
Yellow fever virus [23] = test: Antiviral activity against YFV Jimenez infected in Syrian golden hamster liver treated 4 hrs before viral challenge assessed as survival at 100 mg/kg/day, ip bid for 8 days; type: functional, organism-based
Yellow fever virus [24] = test: Antiviral activity against YFV Jimenez infected in Syrian golden hamster assessed as weight change at 32 mg/kg, ip bid for 7 days; type: functional; conditions: route intraperitoneal
Yellow fever virus [25] = test: Antiviral activity against YFV Jimenez infected in Syrian golden hamster liver assessed as alanine aminotransferase at 100 mg/kg/day, ip bid for 8 days administered after 1 day post-infection; type: functional; conditions: route intraperitoneal; method in brief: as §1
Syrian golden hamster [26] = test: Toxicity in YFV infected Syrian golden hamster assessed as assessed as weight change at 100 mg/kg/day, ip bid for 7 days; type: organism-based, Mesocricetus auratus; design: route intraperitoneal; conditions: in vivo, 168 h; method in brief: as §2

NC(=O)c1nccn([C@@H]2O[C@H](CO)[C@@H](O)[C@H]2O)c1=O
Activity (Yellow fever virus [1]): Active | Activity (Yellow fever virus [2]): 2.9 g | Activity (Yellow fever virus [3]): Active | Activity (Yellow fever virus [4]): 58 IU/L | Activity (Yellow fever virus [5]): 108 IU/L | Activity (Yellow fever virus [6]): >21 days | Activity (Yellow fever virus [7]): >21 days | Activity (Yellow fever virus [8]): 7.1 g | Activity (Yellow fever virus [9]): >21 days | Activity (Yellow fever virus [10]): -4.7 g | Activity (Yellow fever virus [11]): Active | Activity (Syrian golden hamster [12]): Non-toxic | Activity (Yellow fever virus [13]): Active | Activity (Yellow fever virus [14]): 6.3 g | Activity (Yellow fever virus [15]): >21 days | Activity (Yellow fever virus [16]): 6.1 g | Activity (Yellow fever virus [17]): 6 days | Activity (Yellow fever virus [18]): Active | Activity (Yellow fever virus [19]): >21 days | Activity (Yellow fever virus [20]): 6.3 g | Activity (Yellow fever virus [21]): Active | Activity (Yellow fever virus [22]): 65 IU/L | Activity (Yellow fever virus [23]): Active | Activity (Yellow fever virus [24]): 5.2 g | Activity (Yellow fever virus [25]): 56 IU/L | Activity (Syrian golden hamster [26]): 5.3 g
